From ChEMBL document CHEMBL1156982, “New 3-methylquinoxaline-2-carboxamide 1,4-di-N-oxide derivatives as anti-Mycobacterium tuberculosis agents” (Bioorg Med Chem, 2010) come the findings set out here.

Each structure is given as a SMILES string. ≈ marks a conversion by molar mass, not a printed value.

In one assay the test system is Vero. The assay can be described thus: Cytotoxicity against african green monkey Vero cells after 72 hrs by MTT assay. Conditions: Chlorocebus sabaeus. The class given is cell-based. The method in brief:
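VERO cells were exposed to compound for 72 h. Viability was read from cellular conversion of MTT to formazan (CellTiter 96 non-radioactive proliferation assay), and the IC50 was determined.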
On the technique in general: Tetrazolium dyes change colour on reduction, which living cells bring about.

Assay [1] relates to Mycobacterium tuberculosis. Nature of the assay: Antituberculosis activity against Mycobacterium tuberculosis H37Rv ATCC 27294 after 4 days by microplate alamar blue assay. The class given is functional. Particulars: H37Rv ATCC 27294, 96 h. Put shortly: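 M. tuberculosis H37Rv (ATCC 27294) in BACTEC 12B medium, tested by Microplate Alamar Blue Assay across a range of lower concentrations. MIC is the lowest concentration giving a 90% reduction in fluorescence versus controls. Rifampicin was the reference.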
Background: Resazurin is reduced to fluorescent resorufin, in cell work by metabolically active cells.

The nature of assay [2]: Selectivity ratio of IC50 for Vero cells to MIC for Mycobacterium tuberculosis H37Rv ATCC 27294. The class given is functional. Put shortly:
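SI is the ratio of the IC50 measured in VERO cells (72 h MTT) to the MIC against M. tuberculosis H37Rv (MABA, 90% fluorescence reduction). An SI of 10 or more counts as active at the second screening level.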

Assay [3] concerns Mycobacterium tuberculosis. The assay can be described thus: Antituberculosis activity against Mycobacterium tuberculosis H37Rv ATCC 27294. The class given is functional.

Turning to `Cc1c(C(=O)NCCc2ccccc2)[n+]([O-])c2cc(C(F)(F)F)ccc2[n+]1[O-]`, the IC50 in the assay on Vero is above 30 µg/mL. In assay [1], this compound registered an MIC of 1.15 µg/mL (≈ 2.95 µM). For the same compound, the Selectivity ratio in assay [2] is given as above 26.019. Further, the Activity entry in assay [3] is “>=90%”.
In turn, `COc1ccc(CCNC(=O)c2c(C)[n+]([O-])c3ccccc3[n+]2[O-])cc1` came in with an IC50 in the assay on Vero above 30 µg/mL. The compound also returned a minimal inhibitory concentration (MIC) in assay [1] of 3.46 µg/mL (≈ 9.8 µM). The Selectivity ratio in assay [2] is above 8.6605. The Activity result in assay [3] is given as “>=90%”.
On the same counts, the results for `COc1ccc(CCNC(=O)c2c(C)[n+]([O-])c3ccc(F)cc3[n+]2[O-])cc1` are above 30 µg/mL, below 0.195 µg/mL, above 153.84 and “>=90%”.
Regarding `COc1ccc(CCNC(=O)c2c(C)[n+]([O-])c3cc(F)c(F)cc3[n+]2[O-])cc1`, in the assay on Vero, the IC50 was above 30 µg/mL. The MIC in assay [1] turned out to be 2.06 µg/mL (≈ 5.29 µM). Besides, the Selectivity ratio in assay [2] is above 14.577. In addition, the Activity result in assay [3] is “>=90%”.
On the same counts, the results for `Cc1c(C(=O)NCc2ccccc2)[n+]([O-])c2cc(F)c(F)cc2[n+]1[O-]` are 18.4 µg/mL (≈ 53.2 µM), 1.73 µg/mL (≈ 5 µM), 10.64 and “>=90%”.
On the same counts, the results for `Cc1c(C(=O)NCCc2ccccc2)[n+]([O-])c2cc(Cl)c(Cl)cc2[n+]1[O-]` are above 30 µg/mL, below 0.195 µg/mL, above 153.84 and “>=90%”.
Compound `Cc1c(C(=O)NCCc2ccccc2)[n+]([O-])c2cc(F)ccc2[n+]1[O-]` showed an IC50 in the assay on Vero above 100 µg/mL. This compound gave an MIC in assay [1] of 0.504 µg/mL (≈ 1.48 µM). Moreover, in assay [2], the Selectivity ratio is above 198.41. In addition, the Activity result in assay [3] is “>=90%”.
In turn, `COc1ccc2c(c1)[n+]([O-])c(C(=O)NCc1ccccc1)c(C)[n+]2[O-]` came in with an MIC in assay [1] of 12.3 µg/mL (≈ 36.4 µM). In assay [3], the Activity entry was “>=90%”.
Take `Cc1c(C(=O)NCc2ccccc2)[n+]([O-])c2cc(Cl)ccc2[n+]1[O-]`: the IC50 with Vero was above 100 µg/mL. In assay [1], this compound returned an MIC of 0.433 µg/mL (≈ 1.26 µM). In assay [2], the Selectivity ratio is recorded as above 230.94. Further, in assay [3], the Activity result is “>=90%”.
For `Cc1ccc2c(c1)[n+]([O-])c(C(=O)NCc1ccccc1)c(C)[n+]2[O-]`, in that order: above 100 µg/mL, 4.21 µg/mL (≈ 13 µM), above 23.77 and “>=90%”.
`Cc1c(C(=O)NCCc2ccccc2)[n+]([O-])c2cc(F)c(F)cc2[n+]1[O-]`: the IC50 with Vero was above 30 µg/mL. In assay [1], this compound returned an MIC of 0.517 µg/mL (≈ 1.44 µM). Besides, in assay [2], the Selectivity ratio is above 58.027. In addition, the Activity entry in assay [3] was “>=90%”.
For `COc1ccc(CCNC(=O)c2c(C)[n+]([O-])c3ccc(Cl)cc3[n+]2[O-])cc1`, in that order: above 30 µg/mL, below 0.195 µg/mL, above 153.84 and “>=90%”.
On the same counts, the results for `COc1ccc(CCNC(=O)c2c(C)[n+]([O-])c3cc(Cl)c(Cl)cc3[n+]2[O-])cc1` are above 30 µg/mL, 0.454 µg/mL (≈ 1.08 µM), above 66.079 and “>=90%”.
On the same counts, the results for `Cc1c(C(=O)NCc2ccccc2)[n+]([O-])c2cc(Cl)c(Cl)cc2[n+]1[O-]` are above 100 µg/mL, below 0.2 µg/mL, above 500 and “>=90%”.
`COc1ccc(CNC(=O)c2c(C)[n+]([O-])c3ccc(C(F)(F)F)cc3[n+]2[O-])cc1` gave an IC50 with Vero above 30 µg/mL. In assay [1], this compound yielded an MIC of 0.999 µg/mL (≈ 2.45 µM). In assay [2], the Selectivity ratio is listed as above 30.03. Further, the Activity entry in assay [3] is recorded as “>=90%”.
For `Cc1c(C(=O)NCc2ccccc2)[n+]([O-])c2cc(C(F)(F)F)ccc2[n+]1[O-]`, in that order: above 100 µg/mL, 0.406 µg/mL (≈ 1.08 µM), above 246.3 and “>=90%”.
In turn, `COc1ccc(CNC(=O)c2c(C)[n+]([O-])c3ccccc3[n+]2[O-])cc1` had an IC50 in the assay on Vero above 30 µg/mL. This compound also gave a minimal inhibitory concentration (MIC) in assay [1] of 2.85 µg/mL (≈ 8.39 µM). Moreover, in assay [2], the Selectivity ratio is given as above 10.537. Also, the Activity result in assay [3] was “>=90%”.
`COc1ccc(CNC(=O)c2c(C)[n+]([O-])c3ccc(C)cc3[n+]2[O-])cc1` returned an IC50 with Vero above 30 µg/mL. In assay [1], this compound registered a minimum inhibitory concentration (MIC) of 8.9 µg/mL (≈ 25.2 µM). Also, the Selectivity ratio in assay [2] is listed as above 3.3696. Further, in assay [3], the Activity result was “>=90%”.
In the case of `Cc1c(C(=O)NCc2ccccc2)[n+]([O-])c2cc(F)ccc2[n+]1[O-]`, in the assay with Vero, the IC50 is above 100 µg/mL. Also, in assay [1], 1.52 µg/mL (≈ 4.65 µM) was the least that counted as inhibitory (MIC). Moreover, the Selectivity ratio in assay [2] is on record as above 65.7. Further, the Activity entry in assay [3] is on record as “>=90%”.
For the compound `COc1ccc(CNC(=O)c2c(C)[n+]([O-])c3cc(C)c(C)cc3[n+]2[O-])cc1`, the MIC in assay [1] is above 100 µg/mL. The Activity result in assay [3] was “>=90%”.
`Cc1c(C(=O)NCCc2ccccc2)[n+]([O-])c2ccccc2[n+]1[O-]` gave a half-inhibitory concentration (IC50) with Vero above 100 µg/mL. In assay [1], this compound had an MIC of 3.05 µg/mL (≈ 9.43 µM). Further, in assay [2], the Selectivity ratio is given as above 32.81. In addition, the Activity result in assay [3] is given as “>=90%”.
Take `Cc1ccc2c(c1)[n+]([O-])c(C(=O)NCCc1ccccc1)c(C)[n+]2[O-]`: the IC50 with Vero was above 100 µg/mL. In addition, it took 8.62 µg/mL (≈ 25.6 µM) to inhibit growth in assay [1] (MIC). The Selectivity ratio in assay [2] is above 11.6. Moreover, in assay [3], the Activity entry was “>=90%”.
`Cc1cc2c(cc1C)[n+]([O-])c(C(=O)NCCc1ccccc1)c(C)[n+]2[O-]`: in assay [1], the MIC was 16.4 µg/mL (≈ 46.6 µM). For the same compound, the Activity result in assay [3] was “>=90%”.
For `COc1ccc2c(c1)[n+]([O-])c(C(=O)NCCc1ccccc1)c(C)[n+]2[O-]`, in that order: 13.7 µg/mL (≈ 38.7 µM) and “>=90%”.
The compound `Cc1c(C(=O)NCCc2ccccc2)[n+]([O-])c2cc(Cl)ccc2[n+]1[O-]` had an IC50 in the assay with Vero above 100 µg/mL. This compound also had an MIC in assay [1] below 0.2 µg/mL. Also, the Selectivity ratio in assay [2] was above 500. Besides, the Activity entry in assay [3] is “>=90%”.
For `COc1ccc(CCNC(=O)c2c(C)[n+]([O-])c3ccc(C(F)(F)F)cc3[n+]2[O-])cc1`, in that order: above 30 µg/mL, 1.43 µg/mL (≈ 3.39 µM), above 21.023 and “>=90%”.
Compound `COc1ccc(CNC(=O)c2c(C)[n+]([O-])c3ccc(OC)cc3[n+]2[O-])cc1` displayed an MIC in assay [1] of 12 µg/mL (≈ 32.5 µM). Further, the Activity result in assay [3] is recorded as “>=90%”.
Regarding `COc1ccc(CCNC(=O)c2c(C)[n+]([O-])c3ccc(OC)cc3[n+]2[O-])cc1`, the lowest concentration to inhibit growth in assay [1] (MIC) was 16.9 µg/mL (≈ 44 µM). The Activity result in assay [3] was “>=90%”.
Take `COc1ccc(CNC(=O)c2c(C)[n+]([O-])c3ccc(Cl)cc3[n+]2[O-])cc1`: in assay [3], the Activity result is given as “>=90%”.
Turning to `Cc1c(C(=O)NCc2ccccc2)[n+]([O-])c2ccccc2[n+]1[O-]`, the concentration for half-maximal inhibition (IC50) in the assay with Vero was above 100 µg/mL. Moreover, in assay [1], the lowest concentration to inhibit growth (MIC) was 2.61 µg/mL (≈ 8.42 µM). The Selectivity ratio in assay [2] was above 38.372. Further, the Activity result in assay [3] is listed as “>=90%”.
Consider `Cc1cc2c(cc1C)[n+]([O-])c(C(=O)NCc1ccccc1)c(C)[n+]2[O-]`, for which the MIC in assay [1] was above 100 µg/mL. Further, the Activity entry in assay [3] is listed as “>=90%”.
Regarding `COc1ccc(CCNC(=O)c2c(C)[n+]([O-])c3ccc(C)cc3[n+]2[O-])cc1`, the IC50 in the assay with Vero is above 30 µg/mL. Also, it took 8.85 µg/mL (≈ 24.1 µM) to inhibit growth in assay [1] (MIC). The Selectivity ratio in assay [2] is above 3.389. Further, the Activity entry in assay [3] is “>=90%”.
As for `COc1ccc(CCNC(=O)c2c(C)[n+]([O-])c3cc(C)c(C)cc3[n+]2[O-])cc1`, in assay [1], the MIC was above 100 µg/mL. The Activity result in assay [3] is “>=90%”.
As to `COc1ccc(CNC(=O)c2c(C)[n+]([O-])c3cc(Cl)c(Cl)cc3[n+]2[O-])cc1`, the Activity entry in assay [3] was “>=90%”.
For `COc1ccc(CNC(=O)c2c(C)[n+]([O-])c3ccc(F)cc3[n+]2[O-])cc1`, the IC50 in the assay with Vero was above 30 µg/mL. In assay [1], the MIC came out at 1.51 µg/mL (≈ 4.22 µM). Moreover, in assay [2], the Selectivity ratio is reported as above 19.893. Besides, the Activity entry in assay [3] is on record as “>=90%”.
For `COc1ccc(CNC(=O)c2c(C)[n+]([O-])c3cc(F)c(F)cc3[n+]2[O-])cc1`, in that order: 16.6 µg/mL (≈ 44.2 µM), 0.764 µg/mL (≈ 2.04 µM), 21.734 and “>=90%”.
The compound `CO[C@H]1/C=C/O[C@@]2(C)Oc3c(C)c(O)c4c(O)c(c(/C=N/N5CCN(C)CC5)c(O)c4c3C2=O)NC(=O)/C(C)=C\C=C\[C@H](C)[C@H](O)[C@@H](C)[C@@H](O)[C@@H](C)[C@H](OC(C)=O)[C@@H]1C` [RIFAMPIN] gave a 50% inhibitory concentration (IC50) in the assay with Vero above 100 µg/mL. In addition, in assay [1], the lowest concentration to inhibit growth (MIC) was 0.015 µg/mL (≈ 0.0182 µM). The Selectivity ratio in assay [2] is listed as above 800.

As a reminder, the IC50 is the concentration at which inhibition is half-maximal. A word on the MIC: it is the least concentration at which growth counts as inhibited.
